Results reported in ChEMBL document CHEMBL1124774, “Synthesis and biological activity of some derivatives of rifamycin P” (1990).
In brackets after ≈: the same amount, converted by molar mass.

Columns and labels:
[1] = system: Klebsiella pneumoniae; test: In vitro antibacterial activity of compound against Klebsiella pneumoniae ISM; type: functional
[2] = system: Mycobacterium scrofulaceum; test: In vitro activity of compound against slowly growing Mycobacterium scrofulaceum 1292; type: functional
In short: (§1)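 Medium was Middlebrook 7H10 agar with 2% glycerol and 10% OADC. Organisms from Loevenstein-Jensen slants were grown in 7H9 broth with 0.5% Tween and 10% OADC, adjusted to McFarland no. 1, and spotted with a multipoint inoculator. Sealed plates were incubated at 22, 30 or 37 °C for 4-20 days depending on strain.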

[3] = system: Mycobacterium scrofulaceum; test: In vitro activity of compound against slowly growing Mycobacterium scrofulaceum 1293; type: functional; in short: as §1
[4] = system: Mycobacterium scrofulaceum; test: In vitro activity of compound against slowly growing Mycobacterium scrofulaceum 1297; type: functional; in short: as §1
[5] = system: Mycobacterium scrofulaceum; test: In vitro activity of compound against slowly growing Mycobacterium scrofulaceum 1301; type: functional; in short: as §1
[6] = system: Mycobacterium xenopi; test: In vitro activity compound against slowly growing Mycobacterium xenopi 1446; type: functional; in short: as §1
[7] = system: Mycobacterium xenopi; test: In vitro activity of compound against slowly growing Mycobacterium xenopi 554; type: functional; in short: as §1
[8] = system: Mycobacterium xenopi; test: In vitro activity of compound against slowl growingy Mycobacterium xenopi 555; type: functional; in short: as §1
[9] = system: Mycolicibacterium phlei; test: In vitro activity of compound against rapidly growing Mycobacterium phlei 141; type: functional; in short: as §1
[10] = system: Mycolicibacterium phlei; test: In vitro activity of compound against rapidly growing Mycobacterium phlei 1283; type: functional; in short: as §1
[11] = system: Mycolicibacterium phlei; test: In vitro activity of compound against rapidly growing Mycobacterium phlei 1289; type: functional; in short: as §1
[12] = system: Mycobacterium kansasii; test: In vitro activity compound against slowly growing Mycobacterium kansasii 1298; type: functional; in short: as §1
[13] = system: Mycobacterium kansasii; test: In vitro activity of compound against slowly growing Mycobacterium kansasii 1299; type: functional; in short: as §1
[14] = system: Mycobacterium marinum; test: In vitro activity of compound against slowly growing Mycobacterium marinum 1388; type: functional; in short: as §1
[15] = system: Mycobacterium marinum; test: In vitro activity of compound against slowly growing Mycobacterium marinum 1390; type: functional; in short: as §1
[16] = system: Mycobacterium marinum; test: In vitro activity of compound against slowly growing Mycobacterium marinum 1391; type: functional; in short: as §1
[17] = system: Mycolicibacterium fortuitum; test: In vitro activity of compound against rapidly growing Mycobacterium fortuitum 114; type: functional; in short: as §1
[18] = system: Mycolicibacterium fortuitum; test: In vitro activity of compound against rapidly growing Mycobacterium fortuitum 1285; type: functional; in short: as §1
[19] = system: Mycolicibacterium fortuitum; test: In vitro activity of compound against rapidly growing Mycobacterium fortuitum 1287; type: functional; in short: as §1
[20] = system: Mycolicibacterium fortuitum; test: In vitro activity compound against rapidly growing Mycobacterium fortuitum 1302; type: functional; in short: as §1
[21] = system: Mycolicibacterium fortuitum; test: In vitro activity of compound against rapidly growing Mycobacterium fortuitum 140; type: functional; in short: as §1
[22] = system: Mycolicibacterium fortuitum; test: In vitro activity compound against rapidly growing Mycobacterium fortuitum 1440; type: functional; in short: as §1
[23] = system: Mycolicibacterium fortuitum; test: In vitro activity of compound against rapidly growing Mycobacterium fortuitum 646; type: functional; in short: as §1
[24] = system: Mycobacterium gordonae; test: In vitro activity of compound against slowly growing Mycobacterium gordonae 1294; type: functional; in short: as §1
[25] = system: Mycobacterium gordonae; test: In vitro activity of compound against slowly growing Mycobacterium gordonae 1441; type: functional; in short: as §1
[26] = system: Mycobacterium kansasii; test: In vitro activity compound against slowly growing Mycobacterium kansasii 1291; type: functional; in short: as §1
[27] = system: Mycolicibacterium flavescens; test: In vitro activity of compound against rapidly growing Mycobacterium flavescens 1284; type: functional; in short: as §1
[28] = system: Mycolicibacterium flavescens; test: In vitro activity of compound against rapidly growing Mycobacterium flavescens 1286; type: functional; in short: as §1
[29] = system: Mycobacterium marinum; test: In vitro activity of compound against slowly growing Mycobacterium marinum 1392 h; type: functional; in short: as §1
[30] = system: Mycobacterium marinum; test: In vitro activity of compound against slowly growing Mycobacterium marinum 1393; type: functional; in short: as §1
[31] = system: Mycobacterium marinum; test: In vitro activity of compound against slowly growing Mycobacterium marinum 1394; type: functional; in short: as §1
[32] = system: Mycobacterium marinum; test: In vitro activity of compound against slowly growing Mycobacterium marinum 1447; type: functional; in short: as §1
[33] = system: Mycobacterium tuberculosis; test: In vitro antibacterial activity of compound against Mycobacterium tuberculosis H37Rv ATCC 9660; type: functional
[34] = system: Mycobacterium avium; test: 50% inhibition of the 20 Mycobacterium (MAC) avium complex clinical isolates; type: functional
In short: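 Agar-dilution MICs, 2-fold dilutions over 128-0.0001 μg/mL, on Middlebrook 7H10 agar with 2% glycerol and 10% OADC. Organisms from Loevenstein-Jensen slants were grown in 7H9 broth with 0.5% Tween and 10% OADC, adjusted to McFarland no. 1, and spotted with a multipoint inoculator. Plates were sealed and incubated at 22, 30 or 37 °C for 4-20 days depending on strain.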

[35] = system: Neisseria gonorrhoeae; test: In vitro antibacterial activity of compound against Neisseria gonorrhoeae ISM 68/126; type: functional
[36] = system: Pseudomonas aeruginosa; test: In vitro antibacterial activity of compound against Pseudomonas aeruginosa ATCC 10145; type: functional
In short: (§2)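 Twofold microdilution MIC in Iso-Sensitest broth over 128-0.0001 µg/mL. Inoculum was 10^4 cfu/mL, with incubation at 37 °C for 18-24 h.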

[37] = system: Staphylococcus aureus; test: Activity in the murine model (OS route) of Staphylococcus aureus tour septicemia; type: functional
In short: (§3)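 Male and female CD1 mice (18-22 g) were infected ip with S. aureus Tour. The challenge was set so untreated mice died within 48 h. Groups were five mice, dosed once daily for 3 days starting immediately after infection. ED50 was calculated on day 10 from the percentage surviving at each dose.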

[38] = system: Staphylococcus aureus; test: Activity in the murine model (subcutaneous route) of Staphylococcus aureus tour septicemia; type: functional; conditions: sc; in short: as §3
[39] = system: Staphylococcus epidermidis; test: In vitro antibacterial activity of compound against Staphylococcus epidermidis ATCC 12228; type: functional; in short: as §2
[40] = system: Streptococcus pyogenes; test: In vitro antibacterial activity of compound against Streptococcus pyogenes C 203 SKF 13400; type: functional
In short: (§4)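 Streptococcal MICs were run by twofold microdilution in Todd-Hewitt broth over 128-0.0001 µg/mL. Inoculum was 10^4 cfu/mL, with incubation at 37 °C for 18-24 h.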

[41] = system: Staphylococcus aureus; test: In vitro antibacterial activity of compound against Staphylococcus aureus Tour L 165; type: functional; in short: as §2
[42] = system: Streptococcus pneumoniae; test: In vitro antibacterial activity of compound against Streptococcus pneumoniae UC 41; type: functional; in short: as §4
[43] = system: Enterococcus faecalis; test: In vitro antibacterial activity of compound against Streptococcus faecalis ATCC 7080.; type: functional; in short: as §2
[44] = system: Mycolicibacterium fortuitum; test: In vitro activity of compound against rapidly growing Mycobacterium fortuitum 645; type: functional; in short: as §1
[45] = system: Haemophilus influenzae; test: In vitro antibacterial activity of compound against Haemophilus influenzae ATCC 19418; type: functional
[46] = system: Mycobacterium xenopi; test: In vitro activity of compound against slowly growing Mycobacterium xenopi 556; type: functional; in short: as §1
[47] = system: Mycobacteroides chelonae; test: In vitro activity of compound against rapidly growing Mycobacterium chelonae 1443

## COC1/C=C/OC2(C)Oc3c(C)c(O)c4c(O)c(c(C=NN5CCN(C6CCCC6)CC5)c(O)c4c3C2=O)NC(=O)/C(C)=C\C=C\C(C)C(O)C(C)C(O)C(C)C(OC(C)=O)C1C (configuration not stated)
[1]
  MIC: 32 µg/mL (≈ 36.5 µM)
[2]
  MIC: 0.016 µg/mL (≈ 0.0182 µM)
[3]
  MIC: 0.032 µg/mL (≈ 0.0365 µM)
[4]
  MIC: 0.063 µg/mL (≈ 0.0718 µM)
[5]
  MIC: 4 µg/mL (≈ 4.56 µM)
[6]
  MIC: 0.25 µg/mL (≈ 0.285 µM)
[7]
  MIC: 0.25 µg/mL (≈ 0.285 µM)
[8]
  MIC: 0.25 µg/mL (≈ 0.285 µM)
[9]
  MIC: 0.016 µg/mL (≈ 0.0182 µM)
[10]
  MIC: 0.063 µg/mL (≈ 0.0718 µM)
[11]
  MIC: 2 µg/mL (≈ 2.28 µM)
[12]
  MIC: 0.063 µg/mL (≈ 0.0718 µM)
[13]
  MIC: 2 µg/mL (≈ 2.28 µM)
[14]
  MIC: 0.125 µg/mL (≈ 0.143 µM)
[15]
  MIC: 0.5 µg/mL (≈ 0.57 µM)
[16]
  MIC: 0.125 µg/mL (≈ 0.143 µM)
[17]
  MIC: 32 µg/mL (≈ 36.5 µM)
[18]
  MIC: 4 µg/mL (≈ 4.56 µM)
[19]
  MIC: 1 µg/mL (≈ 1.14 µM)
[20]
  MIC: 0.5 µg/mL (≈ 0.57 µM)
[21]
  MIC: 32 µg/mL (≈ 36.5 µM)
[22]
  MIC: 32 µg/mL (≈ 36.5 µM)
[23]
  MIC: 32 µg/mL (≈ 36.5 µM)
[24]
  MIC: 0.5 µg/mL (≈ 0.57 µM)
[25]
  MIC: 1 µg/mL (≈ 1.14 µM)
[26]
  MIC: 4 µg/mL (≈ 4.56 µM)
[27]
  MIC: 32 µg/mL (≈ 36.5 µM)
[28]
  MIC: 0.125 µg/mL (≈ 0.143 µM)
[29]
  MIC: 0.125 µg/mL (≈ 0.143 µM)
[30]
  MIC: 0.125 µg/mL (≈ 0.143 µM)
[31]
  MIC: 0.125 µg/mL (≈ 0.143 µM)
[32]
  MIC: 0.125 µg/mL (≈ 0.143 µM)
[33]
  MIC: 0.063 µg/mL (≈ 0.0718 µM)
[34]
  MIC50: 1 µg/mL (≈ 1.14 µM)
[35]
  MIC: 0.5 µg/mL (≈ 0.57 µM)
[36]
  MIC: 8 µg/mL (≈ 9.12 µM)
[37]
  ED50: 0.22 mg/kg
[38]
  ED50: 0.18 mg/kg
[39]
  MIC: 0.063 µg/mL (≈ 0.0718 µM)
[40]
  MIC: 0.063 µg/mL (≈ 0.0718 µM)
[41]
  MIC: 0.063 µg/mL (≈ 0.0718 µM)
[42]
  MIC: 0.063 µg/mL (≈ 0.0718 µM)
[43]
  MIC: 2 µg/mL (≈ 2.28 µM)
[44]
  MIC: 2 µg/mL (≈ 2.28 µM)
[45]
  MIC: 0.5 µg/mL (≈ 0.57 µM)
[46]
  MIC: 0.5 µg/mL (≈ 0.57 µM)
[47]
  MIC: > 128 µg/mL
